Legend:
L1210 [1] = test: Antitumor activity against mouse L1210 cells allografted in BDF1 mouse assessed as increase in host survival time at 100 mg/kg, ip administered on day 2 and 6 relative to control; assay type: functional; settings: route intraperitoneal
Summary of the method: (§1)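 BDF1 mice received ip L1210 lymphoid leukemia cells on day 0. Compounds were then given ip in saline, saline/Tween 80, or Klucel vehicle, repeated every fourth day at a fixed dose from the 400, 200, 100 mg/kg series. Assays used three or six mice, with vehicle-treated controls. T/C % is treated over control mean survival time, expressed as percent.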

Mus musculus [2] = test: Toxicity in BDF1 mouse allografted with mouse L1210 cells at 100 mg/kg, ip administered on day 2 and 6; assay type: organism-based; set-up: dose 100 mg/kg, route intraperitoneal; settings: in vivo
Summary of the method: (§2)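 BDF1 mice implanted ip on day 0 with L1210 lymphoid leukemia cells. Compound given ip as a suspension in saline, saline with Tween 80, or Klucel (HPC), with injections every fourth day. Multiple dose levels 400, 200 and 100 mg/kg; three- or six-mouse groups. Toxicity scored as survivors per animals started, recorded on day 5.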

[3] = target: Lactoylglutathione lyase (Saccharomyces cerevisiae); test: Inhibition of yeast glyoxalase-1 using methylglyoxal and glutathione as substrate; settings: read-out: I50
[4] = target: Lactoylglutathione lyase (Saccharomyces cerevisiae); test: Competitive inhibition of yeast glyoxalase-1 using methylglyoxal and glutathione as substrate by Lineweaver-Burk plot analysis
L1210 [5] = test: Antitumor activity against mouse L1210 cells allografted in BDF1 mouse assessed as increase in host survival days at 100 mg/kg, ip administered on day 2 and 6 relative to control; assay type: functional; settings: route intraperitoneal
Summary of the method: (§3)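 L1210 lymphoid leukemia cells were implanted ip in BDF1 mice on day 0. Compounds were given ip as suspensions in saline, saline with Tween 80, or Klucel (hydroxypropylcellulose). Injections were repeated every fourth day at the same dose. Groups had three or six mice, and controls received vehicle only. The read-out was mean survival time in days for treated and control animals.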

L1210 [6] = test: Antitumor activity against mouse L1210 cells allografted in BDF1 mouse assessed as increase in host survival time at 200 mg/kg, ip administered on day 2 and 6 relative to control; assay type: functional; settings: route intraperitoneal; summary of the method: as §1
L1210 [7] = test: Antitumor activity against mouse L1210 cells allografted in BDF1 mouse assessed as increase in host survival days at 200 mg/kg, ip administered on day 2 and 6 relative to control; assay type: functional; settings: route intraperitoneal; summary of the method: as §3
Mus musculus [8] = test: Toxicity in BDF1 mouse allografted with mouse L1210 cells at 200 mg/kg, ip administered on day 2 and 6; assay type: organism-based; set-up: dose 200 mg/kg, route intraperitoneal; settings: in vivo; summary of the method: as §2
L1210 [9] = test: Antitumor activity against mouse L1210 cells allografted in BDF1 mouse assessed as increase in host survival time at 100 mg/kg, ip administered on day 1 relative to control; assay type: functional; settings: route intraperitoneal
Mus musculus [10] = test: Toxicity in BDF1 mouse allografted with mouse L1210 cells at 100 mg/kg, ip administered on day 1; assay type: organism-based; set-up: dose 100 mg/kg, route intraperitoneal; settings: in vivo; summary of the method: as §2
L1210 [11] = test: Antitumor activity against mouse L1210 cells allografted in BDF1 mouse assessed as increase in host survival days at 100 mg/kg, ip administered on day 1 relative to control; assay type: functional; settings: route intraperitoneal
Mus musculus [12] = test: Toxicity in BDF1 mouse allografted with mouse L1210 cells at 200 mg/kg, ip administered on day 1, 5, and 9; assay type: organism-based; set-up: dose 200 mg/kg, route intraperitoneal; settings: in vivo; summary of the method: as §2
L1210 [13] = test: Antitumor activity against mouse L1210 cells allografted in BDF1 mouse assessed as increase in host survival time at 200 mg/kg, ip administered on day 1, 5, and 9 relative to control; assay type: functional; settings: route intraperitoneal; summary of the method: as §1
L1210 [14] = test: Antitumor activity against mouse L1210 cells allografted in BDF1 mouse assessed as increase in host survival days at 200 mg/kg, ip administered on day 1, 5, and 9 relative to control; assay type: functional; settings: route intraperitoneal; summary of the method: as §3
Mus musculus [15] = test: Toxicity in BDF1 mouse allografted with mouse L1210 cells at 100 mg/kg, ip administered on day 1, 5, and 9; assay type: organism-based; set-up: dose 100 mg/kg, route intraperitoneal; settings: in vivo; summary of the method: as §2
L1210 [16] = test: Antitumor activity against mouse L1210 cells allografted in BDF1 mouse assessed as increase in host survival time at 100 mg/kg, ip administered on day 1, 5, and 9 relative to control; assay type: functional; settings: route intraperitoneal; summary of the method: as §1
L1210 [17] = test: Antitumor activity against mouse L1210 cells allografted in BDF1 mouse assessed as increase in host survival days at 100 mg/kg, ip administered on day 1, 5, and 9 relative to control; assay type: functional; settings: route intraperitoneal; summary of the method: as §3
Mus musculus [18] = test: Toxicity in BDF1 mouse allografted with mouse L1210 cells at 400 mg/kg, ip administered on day 1; assay type: organism-based; set-up: dose 400 mg/kg, route intraperitoneal; settings: in vivo; summary of the method: as §2
L1210 [19] = test: Antitumor activity against mouse L1210 cells allografted in BDF1 mouse assessed as increase in host survival days at 400 mg/kg, ip administered on day 1 relative to control; assay type: functional; settings: route intraperitoneal
L1210 [20] = test: Antitumor activity against mouse L1210 cells allografted in BDF1 mouse assessed as increase in host survival time at 400 mg/kg, ip administered on day 1 relative to control; assay type: functional; settings: route intraperitoneal

CCCCSC(=O)C(C)O (stereo not given)
Time (L1210 [1]): 10 days
Activity (Mus musculus [2]): Toxic
IC50 [3]: 16.5 mM
Ki [4]: 12.9 mM
T/C (L1210 [5]): 99%

CC(O)C(=O)SCc1ccccc1 (stereo not given)
Time (L1210 [6]): 10.3 days
T/C (L1210 [7]): 98%
IC50 [3]: 7.1 mM
Ki [4]: 5.5 mM
Activity (Mus musculus [8]): Toxic

CCCCSC(=O)C(O)c1ccccc1 (stereo not given)
Time (L1210 [9]): 9.8 days
Activity (Mus musculus [10]): Toxic
IC50 [3]: 37.8 mM
Ki [4]: 29.6 mM
T/C (L1210 [11]): 105%

O=C(SCc1ccccc1)C(O)c1ccccc1 (stereo not given)
Activity (Mus musculus [12]): Toxic
Time (L1210 [13]): 10.7 days
T/C (L1210 [14]): 100%
IC50 [3]: 8.1 mM
Ki [4]: 6.3 mM

COC(=O)CSC(=O)C(O)c1ccccc1 (stereo not given)
Activity (Mus musculus [12]): Toxic
Time (L1210 [13]): 10.5 days
T/C (L1210 [14]): 103%
IC50 [3]: 10.5 mM
Ki [4]: 8.2 mM

CCCCOC(=O)CSC(=O)C(O)c1ccccc1 (stereo not given)
Activity (Mus musculus [15]): Toxic
Time (L1210 [16]): 10.2 days
IC50 [3]: 44.5 mM
T/C (L1210 [17]): 105%
Ki [4]: 34.7 mM

COC(=O)CCSC(=O)C(O)c1ccccc1 (stereo not given)
Activity (Mus musculus [18]): Toxic
T/C (L1210 [19]): 105%
Time (L1210 [20]): 9.8 days
IC50 [3]: 49.6 mM
Ki [4]: 38.6 mM

Reference: ChEMBL document CHEMBL3272302, “Synthesis and evaluation of alpha-hydroxythiol esters as antitumor agents and glyoxalase I inhibitors” (J Med Chem, 1977)
